Reference: ChEMBL document CHEMBL4024801, “Synthesis and Structure-Activity Relationship (SAR) Studies of Novel Pyrazolopyridine Derivatives as Inhibitors of Enterovirus Replication” (J Med Chem, 2018)

Columns and labels:
[1] = Selectivity index, ratio of CC50 for monkey LLC-MK2 cells to EC50 for Enterovirus A71; format: toxicity; conditions: read-out: Ratio CC50/EC50
How it was run: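 LLC-MK2 cells in DMEM with 10% FBS were used for both arms. For EC50, cells were infected with EV-A71 at a low MOI giving full CPE in 3–4 days and exposed to 2-fold compound dilutions, in triplicate. For CC50, uninfected cells got 2-fold dilutions for the same period. Both arms were formaldehyde-fixed, crystal violet-stained and read at OD590.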

[2] = Cytotoxicity against human HeLa-RW cells after 3 to 4 days by crystal violet staining-based spectrophotometric method; format: cell-based; conditions: hela-rw
How it was run: (§1)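 Uninfected cells (HeLa-RW or LLC-MK2, in DMEM with penicillin, streptomycin, glutamine and 10% FBS) were exposed to serial 2-fold compound dilutions for the same period as the CPE assay. They were then fixed with formaldehyde, stained with crystal violet and read by OD590 spectrophotometry to derive CC50. Values are means ± s.d. of 3 experiments, or the average of triplicates in one.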

Coxsackievirus B3 = assay: Antiviral activity against Coxsackievirus B3 infected in human HeLa-RW cells assessed as protection against virus-induced cytopathic effect after 3 to 4 days by crystal violet staining-based spectrophotometric method; format: functional, cell-based; conditions: Enterovirus B
How it was run: (§2)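 HeLa-RW cells grown in DMEM with penicillin, streptomycin, glutamine and 10% FBS. They were infected at a low MOI pre-set to give full CPE in 3-4 days. Compound in DMSO was added as serial 2-fold dilutions (7 points), each in triplicate. When control CPE was maximal, cells were fixed with 4% formaldehyde, stained with 0.25% crystal violet and read at OD590. EC50 came from a four-parameter or sigmoidal fit.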

[3] = Selectivity index, ratio of CC50 for human HeLa-RW cells to EC50 for Coxsackievirus B3; format: toxicity; conditions: read-out: Ratio CC50/EC50
How it was run: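 HeLa-RW cells in DMEM with 10% FBS were used for both arms. For EC50, cells were infected with CVB3-H3 at a low MOI giving full CPE in 3–4 days and exposed to 2-fold compound dilutions, in triplicate, with a 7-point fit. For CC50, uninfected cells got 2-fold dilutions for the same period. Both arms were fixed, crystal violet-stained and read at OD590.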

Poliovirus 1 = assay: Antiviral activity against Poliovirus 1 infected in human HeLa-RW cells assessed as protection against virus-induced cytopathic effect after 3 to 4 days by crystal violet staining-based spectrophotometric method; format: functional, cell-based; conditions: Enterovirus C; how it was run: as §2
Enterovirus A71 = assay: Antiviral activity against Enterovirus A71 infected in monkey LLC-MK2 cells assessed as protection against virus-induced cytopathic effect after 3 to 4 days by crystal violet staining-based spectrophotometric method; format: functional, cell-based; conditions: Enterovirus A
How it was run: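 EV-A71 was tested in LLC-MK2 cells grown in DMEM with 10% FBS, penicillin, streptomycin and glutamine, at a low MOI preset to give full CPE in 3–4 days. Compound was dissolved in DMSO and diluted 2-fold, in triplicate. Cells were fixed with formaldehyde when control CPE was maximal, then stained with crystal violet and read at OD590. EC50 came from a 7-point four-parameter or sigmoidal fit.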

LLC-MK2 = assay: Cytotoxicity against monkey LLC-MK2 cells after 3 to 4 days by crystal violet staining-based spectrophotometric method; format: cell-based, Macaca mulatta; conditions: rhesus monkey; how it was run: as §1
Poliovirus 3 = assay: Antiviral activity against Poliovirus 3 infected in human HeLa-RW cells assessed as protection against virus-induced cytopathic effect after 3 to 4 days by crystal violet staining-based spectrophotometric method; format: functional, cell-based; conditions: Enterovirus C; how it was run: as §2

Row | Compound | selectivity ratio [1] | CC50 [2] [µM] | EC50 (Coxsackievirus B3) [nM] | selectivity ratio [3] | EC50 (Poliovirus 1) [µM] | EC50 (Enterovirus A71) [nM] | CC50 (LLC-MK2) [µM] | EC50 (Poliovirus 3) [µM]
1 | CC(C)n1ncc2c(C(=O)Nc3ccncn3)cc(-c3ccsc3)nc21 | > 250 | > 200 | 1200 | > 167 | > 10 | 800 | > 200 | > 10
2 | CC(C)n1ncc2c(C(=O)Nc3cc(F)ccc3F)cc(-c3cccs3)nc21 | 28.6 | > 200 | 2700 | > 74.1 | > 25 | 3500 | 100 | > 25
3 | CC(C)n1ncc2c(C(=O)Nc3ccncc3)cc(-c3cccs3)nc21 | 15.8 | 6 | 600 | 10 | > 10 | 400 | 6.3 | > 10
4 | CC(C)n1ncc2c(C(=O)Nc3ccccc3S(N)(=O)=O)cc(-c3cccs3)nc21 | 10 | 10 | 2600 | 3.8 | > 25 | 2500 | 25 | > 25
5 | CC(C)n1ncc2c(C(=O)Nc3ncccn3)cc(-c3ccsc3)nc21 | 41.7 | 40 | 1200 | 33.3 | > 10 | 1200 | 50 | > 10
6 | CC(C)n1ncc2c(C(=O)N3CCc4cccnc43)cc(-c3cccs3)nc21 | 4 | 37.5 | 9400 | 4 | > 10 | 12500 | 50 | > 10
7 | CC(C)n1ncc2c(C(=O)Nc3ccccc3F)cc(-c3cncs3)nc21 | 27 | > 200 | 3300 | > 60.6 | > 25 | 3700 | 100 | > 25
8 | CC(C)n1ncc2c(C(=O)Nc3cccnc3)cc(-c3ccsc3)nc21 | 15.4 | 18 | 600 | 30 | > 10 | 2400 | 37 | > 10
9 | CC(C)n1ncc2c(C(=O)Nc3cccc(S(=O)(=O)N(C)C)c3)cc(-c3cccs3)nc21 | > 250 | 12 | 1000 | 12 | > 10 | 800 | > 200 | > 10
10 | CC(C)n1ncc2c(NC(=O)c3ccc(F)cc3)cc(-c3cccs3)nc21 | 12.5 | 12 | 4700 | 2.6 | > 10 | 4000 | 50 | > 10
11 | CC(C)n1ccc2c(C(=O)Nc3ccccn3)cc(-c3cccs3)nc21 | > 167 | 18.8 | 2200 | 8.5 | > 10 | 1200 | > 200 | > 10
12 | CC(C)n1ncc2c(C(=O)Nc3ccc(F)c(S(N)(=O)=O)c3)cc(-c3cccs3)nc21 | 62.5 | > 200 | 1100 | > 182 | > 10 | 800 | 50 | > 10
13 | CC(C)n1ncc2c(C(=O)Nc3ccccn3)cc(-c3ccsc3)nc21 | 31.3 | 18 | 1200 | 15 | > 10 | 800 | 25 | > 10
14 | CC(C)n1ncc2c(C(=O)Nc3ccc(S(C)(=O)=O)cc3)cc(-c3cccs3)nc21 | 100 | 200 | 1000 | 200 | > 10 | 500 | 50 | > 10
15 | CNS(=O)(=O)c1cccc(NC(=O)c2cc(-c3cccs3)nc3c2cnn3C(C)C)c1 | 35.7 | 12 | 500 | 24 | > 10 | 700 | 25 | > 10
16 | CC(C)n1ncc2c(C(=O)Nc3ccc(F)cc3)cc(-c3ccco3)nc21 | > 76.9 | > 200 | 2400 | > 83 | > 25 | 2600 | > 200 | > 25
17 | CC(C)n1ncc2c(C(=O)Nc3ccc(F)cc3F)cc(-c3cccs3)nc21 | > 125 | > 200 | 1400 | > 143 | > 25 | 1600 | > 200 | > 25
18 | CC(C)n1ncc2c(C(=O)Nc3ccccc3F)cc(-c3ccccc3)nc21 | > 35.1 | 37.5 | 4500 | 8.3 | > 25 | 5700 | > 200 | > 25
19 | CC(C)n1ncc2c(C(=O)Nc3ccccn3)cc(-c3cccs3)nc21 | > 400 | > 200 | 800 | > 250 | > 10 | 500 | > 200 | > 10
20 | CC(C)n1ncc2c(C(=O)Nc3cccc(F)c3)cc(-c3cccs3)nc21 | > 83.3 | > 200 | 800 | > 250 | > 25 | 2400 | > 200 | > 25
21 | CC(C)n1ncc2c(C(=O)Nc3ccc(F)cc3)cc(-c3cccs3)nc21 | > 222 | > 200 | 700 | > 286 | > 25 | 900 | > 200 | > 25
